For orientation: GI50 means the concentration at which growth is held to half of that of the control. A low value points to more potent growth inhibition. One may read the inhibition as the change of the read-out against control, counted positive when it falls.

The results in this text go back to ChEMBL document CHEMBL1155877, “Design, synthesis, and biological evaluation of 14-substituted aromathecins as topoisomerase I inhibitors” (2008).

In one assay the test system is SN12C. In words: Antiproliferative activity against human SN12C cells. The assay is classed as functional. Summed up: (§1)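 NCI ~60 human tumor cell line screen. After an initial one-dose test, selected compounds run at five concentrations spanning 10^-8 to 10^-4 M. GI50 reported for selected lines from each subpanel.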
The subject of a further assay is MDA-MB-435. The assay can be described thus: Antiproliferative activity against human MDA-MB-435 cells. The assay is classed as functional. A digest of the protocol:
as §1

The test system of assay [1] is HOP-62. The assay can be described thus: Antiproliferative activity against human HOP62 cells. The assay is classed as functional. A digest of the protocol:
as §1

The target in assay [2] is T1, DNA topoisomerase 1 (Homo sapiens) (UniProt P11387).
T1 sequence (whole entry): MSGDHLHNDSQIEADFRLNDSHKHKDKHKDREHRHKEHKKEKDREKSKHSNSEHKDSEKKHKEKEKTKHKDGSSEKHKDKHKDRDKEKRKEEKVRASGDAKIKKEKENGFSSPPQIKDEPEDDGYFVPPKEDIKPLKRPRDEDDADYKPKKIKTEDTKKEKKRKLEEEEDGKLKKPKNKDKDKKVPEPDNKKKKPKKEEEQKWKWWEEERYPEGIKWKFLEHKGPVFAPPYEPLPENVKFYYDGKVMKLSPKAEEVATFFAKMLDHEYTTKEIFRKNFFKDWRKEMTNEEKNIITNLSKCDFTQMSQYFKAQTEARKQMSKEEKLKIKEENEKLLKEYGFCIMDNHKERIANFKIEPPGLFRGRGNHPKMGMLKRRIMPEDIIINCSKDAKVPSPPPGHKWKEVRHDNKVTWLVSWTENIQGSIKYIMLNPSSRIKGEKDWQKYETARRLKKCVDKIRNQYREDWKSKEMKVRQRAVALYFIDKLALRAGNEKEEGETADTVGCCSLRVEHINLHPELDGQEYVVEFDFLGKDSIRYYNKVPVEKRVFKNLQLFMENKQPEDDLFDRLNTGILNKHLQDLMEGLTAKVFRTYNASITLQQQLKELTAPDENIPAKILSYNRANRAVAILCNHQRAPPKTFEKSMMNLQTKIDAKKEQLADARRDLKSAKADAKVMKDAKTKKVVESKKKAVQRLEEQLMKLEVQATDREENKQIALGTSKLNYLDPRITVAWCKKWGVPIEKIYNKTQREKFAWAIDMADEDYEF
The assay can be described thus: Inhibition of human recombinant topoisomerase 1 assessed as DNA cleavage relative to 1 uM camptothecin. Summed up:
(§2)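 Baculovirus-expressed, purified human recombinant top1. Substrate is the 161 bp PvuII/HindIII fragment of pBluescript SK(-), 3'-end labeled at the HindIII site with [α-32P]-dGTP (about 50 000 dpm/reaction). Incubated with drug at 22 °C for 30 min. Products resolved on denaturing 16% polyacrylamide/7 M urea gels and imaged by phosphorimager. Tested at 0.1, 1, 10 and 100 µM.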

For another assay, the system named is DU-145. In words: Antiproliferative activity against human DU145 cells. In kind it is functional. Summed up:
as §1

The test system of a further assay is HCT-116. In words: Antiproliferative activity against human HCT116 cells. The assay is classed as functional. A digest of the protocol: as §1
Another assay has as its system OVCAR-3. In words: Antiproliferative activity against human OVCAR-3 cells. In kind it is functional. Summed up: as §1
The subject of a further assay is UACC-62. The assay can be described thus: Antiproliferative activity against human UACC62 cells. The assay is classed as functional. A digest of the protocol:
as §1

The next assay concerns SF-539. In words: Antiproliferative activity against human SF539 cells. In kind it is functional. Summed up:
as §1

Assay [3] has as its system HOP-62. In words: Growth inhibition of human HOP62 cells at 10 uM. In kind it is functional. The note with it: pooled result: one value given for 8 cell lines, strains, targets or settings, read-out: GI.
Assay [4] concerns the target T1, DNA topoisomerase 1 (Homo sapiens). The assay can be described thus: Induction of human recombinant topoisomerase 1-mediated DNA cleavage at 100 uM. A digest of the protocol: as §2

The source made the active and inactive calls. No cut-off for these calls is given here. Where only a bound is given, the exact number is not on record here.

For the compound `O=c1c2ccccc2cc2n1Cc1c-2nc2ccccc2c1CNCCO`, the GI50 with SN12C was 2.7 µM; in the assay with MDA-MB-435 it was over 100 µM; in the assay with HOP-62 [1], 3.5 µM; in the assay with DU-145, 2.8 µM; with HCT-116, 3.6 µM; in the assay on OVCAR-3, 6.3 µM. Also, the GI50 with UACC-62 stood at 2.6 µM; in the assay on SF-539, 3.9 µM. In [2], the inhibition came out at 75%.
Take `O=c1c2ccccc2cc2n1Cc1c-2nc2ccccc2c1CNCCCn1ccnc1`: the GI50 turned out to be 3.5 µM in the assay with SN12C; 7 µM in the assay on MDA-MB-435; 4.7 µM in the assay with HOP-62 [1]; 3.2 µM in the assay with DU-145; 3.2 µM in the assay with HCT-116; 4.4 µM in the assay on OVCAR-3. In addition, the results for the GI50 with UACC-62 and in the assay on SF-539 were 6.4 µM and 3.8 µM, respectively. For the same compound, in [2], the inhibition amounted to 50%.
On to `COc1cc2c3c(n(C)c(=O)c2cc1OC)-c1cc2c(cc1C3=O)OCO2`, for which the GI50 was 68 µM with SN12C; 96 µM in the assay with MDA-MB-435; 1.3 µM with HOP-62 [1]; 37 µM in the assay with DU-145; 35 µM in the assay with HCT-116; 4.2 µM in the assay with UACC-62. Further, it took 41 µM to inhibit growth in the assay with SF-539 by half (GI50). Moreover, the inhibition in assay [2] stood at 50%.
With `CC[C@@]1(O)C(=O)OCc2c1cc1n(c2=O)Cc2cc3ccccc3nc2-1` [CAMPTOTHECIN], the GI50 came out at 0.02 µM in the assay with SN12C; 0.04 µM with MDA-MB-435; 0.01 µM with HOP-62 [1]; 0.01 µM in the assay on DU-145; 0.03 µM with HCT-116; 0.01 µM in the assay on UACC-62. Further, it took 0.01 µM to inhibit growth in the assay with SF-539 by half (GI50).
Consider `O=c1c2ccccc2cc2n1Cc1c-2nc2ccccc2c1CN1CC[C@H](O)C1`, for which the GI50 in the assay on SN12C came to 16.9 µM; in the assay on MDA-MB-435, 10.3 µM; with HOP-62 [1], 28.6 µM; in the assay with DU-145, 7 µM; in the assay with HCT-116, 9 µM; in the assay with OVCAR-3, 5.5 µM. Besides, the results for the GI50 in the assay with UACC-62 and in the assay with SF-539 were 2.7 µM and 5.4 µM, respectively. The inhibition in assay [2] worked out at 75%.
As for `COc1cc2c3c(n(CCCNCCO)c(=O)c2cc1OC)-c1cc2c(cc1C3=O)OCO2` [LMP-744], the GI50 with SN12C was over 0.01 µM; in the assay with MDA-MB-435, 0.79 µM; in the assay on HOP-62 [1], 0.02 µM; with DU-145, over 0.01 µM; with HCT-116 it was 0.1 µM; in the assay on OVCAR-3, 0.5 µM. In addition, the GI50 with UACC-62 turned out to be 0.03 µM; in the assay with SF-539, 0.04 µM. The result in assay [2] was Active.
For `CN(C)CCCc1c2c(nc3ccccc13)-c1cc3ccccc3c(=O)n1C2`, the inhibition in assay [2] amounted to 75%. In the assay on HOP-62 [3], the inhibition of growth at 10 µM was 21.4%.
`O=c1c2cccc(CO)c2cc2n1Cc1cc3ccccc3nc1-2`: the inhibition in assay [2] amounted to 20%.
In the case of `O=c1c2ccccc2cc2n1Cc1c-2nc2ccccc2c1CN1CCOCC1`, in assay [2], the inhibition was 50%. Moreover, the inhibition of growth at 10 µM in the assay on HOP-62 [3] is 14%.
In the case of `O=c1c2ccccc2cc2n1Cc1c-2nc2ccccc2c1CCl`, the GI50 with SN12C is over 100 µM; in the assay on MDA-MB-435, over 100 µM; in the assay with HOP-62 [1] it was 26.5 µM; in the assay with DU-145 it was over 100 µM; with HCT-116, 43.4 µM; in the assay with OVCAR-3 it was over 100 µM. Further, the GI50 is over 100 µM with UACC-62 and 7.4 µM with SF-539. In addition, the inhibition in [2] worked out at 20%.
For the compound `O=c1c2ccccc2cc2n1Cc1c-2nc2ccccc2c1CCCn1ccnc1`, the GI50 amounted to 4.5 µM in the assay on SN12C; 4.2 µM with MDA-MB-435; 2 µM in the assay on HOP-62 [1]; 3.3 µM in the assay on DU-145; 1.6 µM with HCT-116; 5 µM in the assay with OVCAR-3. Further, the GI50 turned out to be 1.5 µM with UACC-62 and 0.74 µM in the assay on SF-539. Also, in assay [2], the inhibition is 75%.
Regarding `O=c1c2ccccc2cc2n1Cc1c-2nc2ccccc2c1CNCCCN1CCOCC1`, the inhibition of growth at 10 µM in the assay on HOP-62 [3] came to 25.5%.
Take `CN(C)Cc1c2c(nc3ccccc13)-c1cc3ccccc3c(=O)n1C2`: the GI50 in the assay with SN12C, with MDA-MB-435, in the assay with HOP-62 [1], in the assay with DU-145, with OVCAR-3 and in the assay with UACC-62 was over 100 µM each time. In addition, the GI50 in the assay with SF-539 was over 100 µM. Moreover, the inhibition in [2] worked out at 75%.
On to `COc1cc2cc3n(c(=O)c2cc1OC)Cc1cc2ccccc2nc1-3` [DIMETHOXYAROMATHECIN], for which the GI50 with SN12C, in the assay with MDA-MB-435, in the assay on HOP-62 [1], in the assay with DU-145, in the assay on OVCAR-3 and in the assay with UACC-62 was over 100 µM each time. For the same compound, in the assay with SF-539, the GI50 is over 100 µM. Besides, the inhibition in assay [2] turned out to be 20%.
In the case of `O=c1c2ccccc2cc2n1Cc1c-2nc2ccccc2c1CCCNCCO`, the GI50 in the assay with SN12C came to 4.1 µM; in the assay on MDA-MB-435, 1.7 µM; in the assay with HOP-62 [1], 1.2 µM; in the assay with DU-145, 13.2 µM; in the assay on HCT-116, 1.6 µM; with OVCAR-3 it was 6.3 µM. For the same compound, the GI50 with UACC-62 worked out at 1.8 µM; with SF-539, 12.9 µM. In addition, the result in assay [2] and in assay [4] was Active.
As to `CN1CCN(Cc2c3c(nc4ccccc24)-c2cc4ccccc4c(=O)n2C3)CC1`, the GI50 in the assay with SN12C is over 100 µM; in the assay on MDA-MB-435 it was 2.1 µM; in the assay with HOP-62 [1], over 100 µM; with DU-145, 4.9 µM; in the assay with HCT-116, 1.9 µM; in the assay on UACC-62 it was over 100 µM. Also, the GI50 in the assay with SF-539 came out at 1.8 µM. Moreover, in [2], the inhibition came out at 75%.
Consider `NCCCc1c2c(nc3ccccc13)-c1cc3ccccc3c(=O)n1C2`, for which the inhibition in [2] was found to be 20%.
For `O=c1c2ccccc2cc2n1Cc1c-2nc2ccccc2c1Cn1ccnc1`, the GI50 in the assay with SN12C is 21.5 µM; in the assay on MDA-MB-435, over 100 µM; with HOP-62 [1] it was 10 µM; with DU-145, 11.5 µM; in the assay with HCT-116, 13.2 µM; in the assay with OVCAR-3, 17 µM. Moreover, the figures for the GI50 in the assay on UACC-62 and in the assay with SF-539 were 3.4 µM and 4.7 µM, respectively. In addition, the inhibition in [2] was determined as 75%.
On to `O=c1c2ccccc2cc2n1Cc1cc3ccccc3nc1-2` [ROSETTACIN], for which the 50% growth inhibitory concentration (GI50) with SN12C and in the assay with DU-145 was over 100 µM throughout. Also, in assay [2], the inhibition was 50%.
Take `O=c1c2ccccc2cc2n1Cc1c-2nc2ccccc2c1CCCN1CCOCC1`: the GI50 was 5.9 µM in the assay with SN12C; over 100 µM in the assay with MDA-MB-435; 5 µM in the assay on HOP-62 [1]; 20.3 µM in the assay with DU-145; 3.9 µM in the assay with HCT-116; 10.6 µM with OVCAR-3. The GI50 was 1.4 µM in the assay on UACC-62 and 3.5 µM with SF-539. In addition, the inhibition in assay [2] came to 50%.
Consider `NCc1c2c(nc3ccccc13)-c1cc3ccccc3c(=O)n1C2`, for which the GI50 was 2.9 µM in the assay with SN12C; 9.4 µM in the assay with MDA-MB-435; 9.8 µM in the assay with HOP-62 [1]; 2.8 µM in the assay with DU-145; 1.5 µM with HCT-116; 2.9 µM in the assay with OVCAR-3. Also, the GI50 with UACC-62 is 11.7 µM; in the assay on SF-539, 4.9 µM. Further, the inhibition in assay [2] turned out to be 50%.
